# Reference: paper PMC5510570 (The Journal of organic chemistry, 2017)
# “Also recorded” adds a separate entry of the source.
# Columns and labels:
# Format in all cases: cell-based
# human HEp2 cells [1] = test: Phototoxicity; conditions: for IC50: read-out: Phototoxicity IC50, 1.5 J/cm^2 light dose, up to 100 μM
# Outline: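 HEp2 cells were grown in 50:50 DMEM:AMEM with 5% FBS and 1% penicillin/streptomycin, plated at 7500 cells/well and grown 48 h. Cells were loaded 24 h with test compound at 0–100 μM (from 32 mM DMSO stock), washed with PBS and given fresh medium. They were irradiated 20 min with a 600 W water-filtered halogen lamp (~1.5 J/cm²) and incubated 24 h. Viability was read with 20% CellTiter Blue (4 h, 570/615 nm), normalized to untreated (100%) and 0.2% saponin (0%).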
# human HEp2 cells [2] = test: Time-dependent cellular uptake; conditions: for Cellular uptake at 24 h: 10 μM compound; for Cellular uptake (in words): 0-24 h
# Outline: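 HEp2 cells, cultured and plated as for cytotoxicity, were exposed to 10 μM test compound for 0, 1, 2, 4, 8 and 24 h. Cells were PBS-washed and lysed in 0.25% Triton X-100/PBS, and fluorescence was read at 485/590 nm against a compound standard curve (0.3125–10 μM). Cell number was measured by CyQuant against a 10⁴–10⁵ cell standard curve. Uptake was expressed as nM compound per cell.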
# human HEp2 cells [3] = test: Dark cytotoxicity; conditions: read-out: Dark toxicity IC50, in the dark, up to 200 μM, incubated overnight
# Outline: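 HEp2 cells kept in 50:50 DMEM:AMEM with 5% FBS and 1% penicillin/streptomycin, seeded at 7500 per well and grown 48 h. Dosed at 0, 6.25, 12.5, 25, 50, 100 and 200 μM final, diluted from DMSO stock, overnight at 37°C, 5% CO₂. Washed with PBS, then 20% CellTiter Blue medium for 4 h, read at 570/615 nm. Untreated set to 100%, 0.2% saponin to 0%.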
Compound,"Phototoxicity (in words) (human HEp2 cells [1]; light irradiation 1.5 J/cm^2, up to 100 μM)",IC50 (human HEp2 cells [1]),Cellular uptake at 24 h (human HEp2 cells [2]),Cellular uptake (in words) (human HEp2 cells [2]; 10 μM),IC50 (human HEp2 cells [3]),Time at which uptake plateau was reached (human HEp2 cells [2]; 10 μM)
"2,3,5,6,8-Pentaphenyl-BODIPY [BODIPY 4]",slight phototoxicity,> 100 µM,0.058±0.028 nM/cell,very low uptake; also recorded: accumulated the least,> 200 µM,
"3,5,8-Triphenyl-2,6-dichloro-BODIPY [BODIPY 2]",,> 100 µM,1.2±0.10 nM/cell,taken-up faster and more efficiently at all times investigated; also recorded: accumulated the most within cells after 24 hours,> 200 µM,
"3,5,8-Triphenyl-2,6-dithienyl-BODIPY [BODIPY 3]",,> 100 µM,0.14±0.01 nM/cell,very low uptake,> 200 µM,
"8-(4-Benzyloxycarbonylphenyl)-3,5-di(4-methoxyphenyl)-2,6-dichloro-BODIPY [BODIPY 6a]",,> 100 µM,0.14±0.01 nM/cell,,> 200 µM,
"8-(4-Cyanophenyl)-3,5-di(4-methoxyphenyl)-2,6-dithienyl-BODIPY [BODIPY 7]",,> 100 µM,0.12±0.01 nM/cell,,> 200 µM,
"COc1ccc(C2=[N+]3C(=C(c4ccc(C#N)cc4)c4cc(Cl)c(-c5ccc(OC)cc5)n4[B-]3(F)F)C=C2Cl)cc1 [BODIPY 6b, 8-(4-Cyanophenyl)-3,5-di(4-methoxyphenyl)-2,6-dichloro-BODIPY]",,> 100 µM,0.51±0.01 nM/cell,higher cellular uptake; also recorded: highest cellular uptake,> 200 µM,
"COc1ccc(C2=CC3=C(c4ccc(C#N)cc4)c4cc(-c5ccc(C#N)cc5)c(-c5ccc(OC)cc5)n4[B-](F)(F)[N+]3=C2c2ccc(OC)cc2)cc1 [BODIPY 8, 8-(4-Cyanophenyl)-3,5-di(4-methoxyphenyl)-2-(4-methoxyphenyl)-6-(4-cyanophenyl)-BODIPY]",,> 100 µM,0.79±0.13 nM/cell,higher cellular uptake; also recorded: highest cellular uptake,> 200 µM,8 h
